According to ChEMBL document CHEMBL4513216, “Probing the Open Global Health Chemical Diversity Library for Multistage-Active Starting Points for Next-Generation Antimalarials” (ACS Infect Dis, 2020):

Assay: Toxicity liver stage against HepG2, at 10uM
Format: cell-based
Parameters: test concentration 10 uM, cell line HepG2-A16-CD81EGFP
Settings: human, HepG2-A16-CD81EGFP cells; read-out: INHIBITION
Procedure, shortened: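 Uninfected HepG2-A16-CD81EGFP cells, 3 × 10^3 per well, 1536-well, plated on prespotted compound at 10 μM final, parasite-free screening media added to match infected plates; puromycin 10 μM positive, DMSO 0.5% negative; run in parallel with 48 h PbLuc assay at 37 °C, 5% CO2; viability by CellTiter-Glo luminescence, normalized to controls.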

| Structure (SMILES) | cytotoxicity at 10 µM [%] |
| --- | --- |
| CCN1CCCC2(CCN(Cc3nnc(C4CC4)o3)C2)C1=O (stereo not given) | 1.56 |
| Cc1ccc(S(=O)(=O)N(C)CC(N)=O)c(Cl)c1 | 5.79 |
| O=C(NC[C@@H]1C[C@@H]2CN(C(=O)CO)C[C@H]2O1)c1ccsc1 | -96.5 |
| CCC(O)CN1CCN(C(=O)c2csc(COC)n2)CC1 (stereo not given) | 7.72 |
| Cc1cc(CN(C)C(=O)C(c2ccccc2C)N(C)C)on1 (stereo not given) | 3.65 |
| Cc1cc(N2CCC(O)(CN(C)C(=O)CCCN)C2)c2cnccc2n1 (stereo not given) | -8.65 |
| O=C1CN(S(=O)(=O)c2ccc(F)cc2)CC(O)CN1CC1CC1 (stereo not given) | 0.227 |
| Cc1cc(C2CCCN2C(=O)NCc2cccnc2OC(C)C)on1 (stereo not given) | -9.63 |
| NC(=O)CC1CC2(CCNCC2)c2cc(F)ccc21 (stereo not given) | -107 |
| CNC(=O)NCC(=O)Nc1ccccc1N1CCc2ccccc21 | 2.46 |
| CC(C)N(CC(N)=O)C(=O)c1cc(F)ccc1N1CCN(C)CC1 | 7.66 |
| O=C1O[C@@H]2CN(C3CCOCC3)C[C@@H]2N1CCCc1ccc(F)cc1 | 5.77 |
| CO[C@@H]1CC[C@@H](NC(=O)c2ccc(OCCN3CCCC3)cc2)[C@H]1O | -3.83 |
| Cc1nnc2n1CCN(CCC(=O)Nc1sccc1C#N)C2 | -2.28 |
| CCNC(=O)c1cn2cc(-c3ccccc3Cl)n(CC3CC3)c(=O)c2n1 | 4.63 |
| CCC(C(=O)NC1(COC)CCCC1)n1cccn1 (stereo not given) | -3.41 |
| COCc1cc(N(C)CCC(O)c2ccccc2)n2nccc2n1 (stereo not given) | -2.49 |
| COc1ccc(C(=O)NCCCNc2ncccn2)cc1F | -10.5 |
| COCCC1COC2(CCN(C(=O)CC3CCCC3)CC2)C1 (stereo not given) | -2.46 |
| CC(=O)N1CCC2(CC1)c1ncc(-c3ccc(F)cc3)n1CCN2C | -101 |
| Cc1c(S(=O)(=O)N2CCCC2c2nnc(-c3ccsc3)o2)cnn1C (stereo not given) | 3.04 |
| Cc1cc(C[C@@H]2CCC[C@H]2NCc2c[nH]nc2-c2ccccc2)on1 | -14 |

| Structure (SMILES) | cytotoxicity at 10 µM [%] |
| --- | --- |
| CCc1nnc(CN2CCCC(Cn3nc(C)nc3C)C2)o1 (stereo not given) | 6.81 |
| Cc1ccc(CNC(=O)Cn2ncc3c2c(C)nn3C)cc1 | 22.2 |
| Cn1ncc(N2CCOC(CCNC(=O)CO)C2)cc1=O (stereo not given) | -8.58 |
| Cc1ccc(S(=O)(=O)NC(=O)CCc2ccco2)cc1N(C)C | -0.845 |
| Cn1nc(N2CCCC(C(=O)Nc3nc4ccccc4[nH]3)C2)ccc1=O (stereo not given) | 1.08 |
| Nc1cc(-c2cc(C(=O)O)ccc2Cl)c2cc[nH]c2n1 | 1.94 |
| CCOC(=O)CCNC(=O)c1nc(OCC)ccc1Cl | -7.6 |
| COCCCNc1c(C#N)c2c(c3nncn13)CN(C)CC2 | 5.86 |
| Cc1nc(C)n(CC2CN(Cc3ccncc3)Cc3nccn3C2)n1 (stereo not given) | -142 |
| CCC(C)NC(=O)c1nn(C)c(NC(=O)c2ccccc2OC)c1F (stereo not given) | -6.24 |
| CCN1CC[C@@]2(C(=O)N3CCCC3)CCN(S(C)(=O)=O)CC[C@@H]12 | -0.537 |
| Cn1ccc(CN2CCC(OCCc3ccccc3)CC2)cc1=O | -4.43 |
| CCc1nc(C(=O)N2CC(C(C)C)Nc3ccccc32)c[nH]1 (stereo not given) | -0.0979 |
| Nc1nccnc1C1CN(C(=O)c2cnccn2)CCO1 (stereo not given) | -9.17 |
| CCn1nc(C(=O)N2CCCC(n3cncn3)C2)ccc1=O (stereo not given) | -3.3 |
| CC(C)C(c1cccnc1)N(C)C(=O)Cc1ccc(O)cc1 (stereo not given) | -1.03 |
| CCN(Cc1nc(COC)no1)Cc1cccnc1NC(=O)C(C)(C)C | -47.9 |
| Cc1nn(C)c(N(C)C)c1CNCc1ccnn1C | -3.35 |
| CC(CN1CCCC1=O)NC(=O)NCc1ccccc1-n1cccn1 (stereo not given) | 3.33 |
| c1ccc(Cc2nnc(CN3CCCCC3Cn3cncn3)o2)cc1 (stereo not given) | -20.4 |
| O=C(CN1CCNCC1)NCc1ccc2sccc2c1 | 1.16 |
| CCc1noc(CNc2nc(-c3cccnc3)nc3c2CCNCC3)n1 | 0.562 |

| Structure (SMILES) | cytotoxicity at 10 µM [%] |
| --- | --- |
| O=C(c1ccccc1N1CCOCC1)N1CCCC(n2cccn2)C1 (stereo not given) | -7.32 |
| CCNc1c(NC(=O)C2CC2)c(=O)oc2ccccc12 | -5.99 |
| Cc1cc2nc(-c3cn(C4CCNCC4)nn3)[nH]c2cc1C | -8.1 |
| Fc1ccc(-c2nnc(CNC3CCc4ncnn4C3)o2)cc1 (stereo not given) | -3.67 |
| Cc1cnn(CC(=O)N2CCC3(CCC(=O)N(C4CCCC4)C3)CC2)c1 | 3.03 |
| CCn1cc(C(=O)N2CCCC(c3nccs3)C2)cn1 (stereo not given) | -4.19 |
| CNC(=O)[C@H]1C[C@@H]2CN(S(=O)(=O)c3ccc(C)c(F)c3)C[C@@H]2N1C | -3.03 |
| Cc1cnn(CC2CCCN2Cc2cn3ccsc3n2)c1 (stereo not given) | -1.75 |
| Cn1cc(CN2C[C@H]3CCC[C@@]3(COc3cccnc3)C2)cn1 | -107 |
| CCC(CO)NCc1ccc(-c2ccc(F)c(Cl)c2)o1 (stereo not given) | 5.24 |
| N#Cc1cccc(N2CCC3(CCC(=O)N(CCCO)C3)CC2)n1 | 2.11 |
| Cc1nn(C)cc1-c1ccnc(N2CCN(c3ccccc3)C(=O)C2)n1 | -7.57 |
| Cc1cn2nc(Sc3nnnn3C)sc2n1 | 17.3 |
| Cc1ccc(N2CCCc3sc(C(=O)NCc4cccnc4)nc32)nn1 | -2.96 |
| CC(C)c1nc(CN2CCC(c3ccnn3CCO)CC2)no1 | -5.71 |
| CCS(=O)(=O)NCCN1CCN(C(C#N)c2ccccc2)CC1 (stereo not given) | -4.04 |
| CC(C)NC(=O)C1CCc2nnc(CNC(=O)c3cccnc3)n21 (stereo not given) | 6.94 |
| Cc1cc(CCC(=O)NCc2ncc[nH]2)ccc1Br | -18.1 |
| CCOc1ccc(Cl)c(C(=O)N2CCN(CC(O)CC)CC2)n1 (stereo not given) | -4.85 |
| CC(C)(C)c1ncc(CNc2ccccc2SCCC(N)=O)s1 | 55.4 |
| O=C(c1cccnc1)N1CCC2(CCN(C(=O)c3ccco3)CC2)C1 | -91.6 |
| O=C(c1ccc(=O)[nH]c1)N1C[C@H]2CC[C@@H](C1)N(Cc1ccccc1)C2 | -100 |

| Structure (SMILES) | cytotoxicity at 10 µM [%] |
| --- | --- |
| O=C([C@H]1CC[C@@H]2[C@@H](CCN2C2CCCCC2)O1)N1CCOCC1 | 7.19 |
| COc1ccc(Nc2cc(C)nc(C)n2)cc1N1CCCC1=O | -2.19 |
| O=C(O)C(c1ccc2c(c1)OCO2)N1CCC(C(=O)N2CCCC2)CC1 (stereo not given) | 4.22 |
| CN(C)CC(=O)N1CCC2(CC1)COCCN(c1ncccn1)C2 | 5.38 |
| c1cncc(-c2nnc([C@H]3CCN(CC4CC4)C3)o2)c1 | 9.06 |
| Cn1c(N)c2c(=O)n(C)c(-c3ccccc3)cc2c(C#N)c1=O | 1.57 |
| c1cc(C2CCN(C3CCCCC3)C2)n[nH]1 (stereo not given) | 1.65 |
| Cc1ccc(CNc2ccccc2SCCC(N)=O)s1 | 10.6 |
| CC(O)c1cccc(Nc2nc(NCCO)c3ccccc3n2)c1 (stereo not given) | 18.4 |
| Cc1ccoc1C(=O)N1CCO[C@H]2[C@H](OCCN(C)C)CC[C@@H]21 | -5.88 |
| CC(C)=CCCC(C)CN1CCC(n2cc(C(=O)NCCO)nn2)CC1 (stereo not given) | 0.232 |
| CO[C@H]1CCN(C2CCOCC2)C[C@@H]1Cc1ccccc1 | 3.11 |
| N#Cc1csc(CNCCOc2ccccc2)c1 | 8.35 |
| COc1cc(OC)cc(N2CCC(NCc3occc3C)C2=O)c1 (stereo not given) | 0.995 |
| COc1cc(N2C[C@H]3CCC[C@@H](CN(C)C4CC4)[C@H]3C2)ncn1 | -73 |
| O=C(COC1CCOC1)N(CC(F)F)c1cccc(Cl)c1 (stereo not given) | 3.44 |
| N#Cc1nccnc1N1CCC(COCc2ccccc2)C1 (stereo not given) | 7.78 |
| CCc1nc(C2CCCN2Cc2nc(Cc3ccccc3)no2)no1 (stereo not given) | 3.12 |
| CN1CCOC(CNCc2nc(-c3cccnc3)no2)C1 (stereo not given) | -5.3 |
| COc1cccc(N2CCN(Cc3ccc4[nH]ccc4c3)CC2=O)c1 | 4.59 |
| CN(C)c1ncc(-c2ccncc2)c(CCNC(=O)C2CC2)n1 | 0.05 |
| Cc1noc(C2CCCN(Cn3cc(Cl)cn3)C2)n1 (stereo not given) | 2.42 |

| Structure (SMILES) | cytotoxicity at 10 µM [%] |
| --- | --- |
| COc1ccc(Oc2ncccc2NC(=O)N2CCOCC2)cc1 | 9.11 |
| O=S(=O)(Cc1ccccc1)c1nnc(N2CCOCC2)s1 | -4.65 |
| Cc1noc([C@H]2C[C@H]3OCC[C@H]3N(Cc3scnc3C)C2)n1 | -73.4 |
| O=C(O)c1cc2c(nc1O)CC(c1cccs1)CC2=O (stereo not given) | 8.32 |
| CCN1CC(C(=O)N(C)Cc2ccon2)CC1=O (stereo not given) | 7.08 |
| CCn1c(CN2CCC(O)(C(=O)OC)CC2)nc2c(F)cccc21 | -9.73 |
| CC(C(=O)N1CCN(Cc2ccc3c(c2)OCO3)CC1)n1ccnc1 (stereo not given) | -9.57 |
| CNc1nc(C(=O)N2C[C@@H]3CC[C@H]2CN(C2CCOCC2)C3)cs1 | 4.84 |
| O=C(Cn1cccn1)Nc1ccc(N2CCCCC2)cc1 | 0.955 |
| O=C(CCc1nccs1)N1CCC(N2CCNC2=O)CC1 | -9.86 |
| O=C1CC2(CCN(CCO)CC2)CN1Cc1cc(F)cc(F)c1 | -15.7 |
| O=C(O)c1cc(-c2ccncc2F)cc(S(=O)(=O)N2CCCCCC2)c1 | -0.2 |
| COCC(C)(O)CNC(=O)c1cc(-c2ccc(F)cc2)nn1C (stereo not given) | -5.1 |
| CC(=O)N[C@@H]1CN(C(=O)c2cc3sccc3[nH]2)C[C@H]1c1ccc(C)o1 | 8.98 |
| COc1ccc(C(=O)N2CCC3(CCC(=O)N(C(C)C)C3)CC2)cc1C | -3.47 |
| Cc1nc(CN2CCC2(CCCc2ccccn2)C(=O)N(C)C)co1 (stereo not given) | 11.4 |
| Cc1cccc(OC2CCN(c3ccc(C#N)cn3)CC2)n1 | 15.5 |
| CCc1nn(C)c(Cl)c1CN1CCCC(c2cc(O)nc(C)n2)C1 (stereo not given) | -2.37 |
| Cn1nc(C(=O)NCc2cccc(Cn3ccnc3)c2)ccc1=O | 8.53 |
| Cc1nc(C)n(CC2CN(CCCOc3ccc(F)cc3)CCO2)n1 (stereo not given) | -4.26 |
| CCCN1C[C@H](NC(=O)c2cc(C)no2)[C@@H](c2ccc(OC)cc2)C1 | -27.3 |
| CCSc1ncc(-c2cc(C3CC3)nc(N)c2C#N)cn1 | 6.99 |
